Reference: ChEMBL document CHEMBL4689842, “EUbOPEN Chemogenomics Library wave 1” (2021)

Columns and labels:
[1] = test system: U2OS; assay: Multiplex assay against U2OS; type: toxicity, cell-based; settings: human
Outline: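 Hoechst33342, BioTracker Green Microtubule Cytoskeleton Dye, MitoTracker Red and Annexin V Alexa Fluor 680 were added to live cells at seeding, and imaging on a CQ1 microscope at 37°C and 5% CO2 followed compound addition. Gating by CellPathfinder machine learning separated cells into Hoechst high-intensity objects or normal cells, then normal cells into healthy, pyknosed or fragmented nuclei, then pyknosed cells into mitotic or apoptotic. Per cents of healthy-nucleus cells are reported for the tubulin, mitochondrial-mass and membrane-permeability phenotypes.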

[2] = test system: U2OS; assay: Incucyte cell viability with U2OS; type: toxicity, cell-based; settings: human, 10 µM, compound concentration 10 uM; further: filed as whole numbers so only -1 and 0 and 1 occur
[3] = 12 h, 1 µM, compound concentration 1 uM, replicate 1
[4] = 12 h, 1 µM, compound concentration 1 uM, replicate 2
[5] = 12 h, 10 µM, compound concentration 10 uM, replicate 1
[6] = 12 h, 10 µM, compound concentration 10 uM, replicate 2
[7] = 24 h, 1 µM, compound concentration 1 uM, replicate 1
[8] = 24 h, 1 µM, compound concentration 1 uM, replicate 2
[9] = 24 h, 10 µM, compound concentration 10 uM, replicate 1
[10] = 24 h, 10 µM, compound concentration 10 uM, replicate 2
[11] = 48 h, 1 µM, compound concentration 1 uM, replicate 1
[12] = 48 h, 1 µM, compound concentration 1 uM, replicate 2
[13] = 48 h, 10 µM, compound concentration 10 uM, replicate 1
[14] = 48 h, 10 µM, compound concentration 10 uM, replicate 2

SMILES: Cl.Cl.Nc1ncnc2c1c(-c1cccc(OCc3ccccc3)c1)cn2[C@H]1C[C@@H](CN2CCC2)C1
- Population Apoptotic (%) [1, 3]: 33%
- Population Fragmented Nuclei (%) [1, 3]: 13%
- Population Healthy Nuclei (%) [1, 3]: 70%
- Population Hoechst High Intensity Objects (%) [1, 3]: 5%
- Population Membrane Permeable-Phenotype (%) [1, 3]: 8%
- Population Mitochondria Different-Phenotype (%) [1, 3]: 58%
- Population Mitotic Cells (%) [1, 3]: 66%
- Population Normal (%) [1, 3]: 94%
- Population Pyknosed Nuclei (%) [1, 3]: 16%
- Population Tubulin-Different-Phenotype (%) [1, 3]: 38%
- Total Cell Count [1, 3]: 176
- Population Apoptotic (%) [1, 4]: 29%
- Population Fragmented Nuclei (%) [1, 4]: 11%
- Population Healthy Nuclei (%) [1, 4]: 67%
- Population Hoechst High Intensity Objects (%) [1, 4]: 6%
- Population Membrane Permeable-Phenotype (%) [1, 4]: 3%
- Population Mitochondria Different-Phenotype (%) [1, 4]: 71%
- Population Mitotic Cells (%) [1, 4]: 70%
- Population Normal (%) [1, 4]: 93%
- Population Pyknosed Nuclei (%) [1, 4]: 20%
- Population Tubulin-Different-Phenotype (%) [1, 4]: 52%
- Total Cell Count [1, 4]: 55
- Population Apoptotic (%) [1, 5]: 81%
- Population Fragmented Nuclei (%) [1, 5]: 23%
- Population Healthy Nuclei (%) [1, 5]: 41%
- Population Hoechst High Intensity Objects (%) [1, 5]: 9%
- Population Membrane Permeable-Phenotype (%) [1, 5]: 67%
- Population Mitochondria Different-Phenotype (%) [1, 5]: 100%
- Population Mitotic Cells (%) [1, 5]: 18%
- Population Normal (%) [1, 5]: 90%
- Population Pyknosed Nuclei (%) [1, 5]: 35%
- Population Tubulin-Different-Phenotype (%) [1, 5]: 100%
- Total Cell Count [1, 5]: 135
- Population Apoptotic (%) [1, 6]: 85%
- Population Fragmented Nuclei (%) [1, 6]: 22%
- Population Healthy Nuclei (%) [1, 6]: 47%
- Population Hoechst High Intensity Objects (%) [1, 6]: 8%
- Population Membrane Permeable-Phenotype (%) [1, 6]: 77%
- Population Mitochondria Different-Phenotype (%) [1, 6]: 97%
- Population Mitotic Cells (%) [1, 6]: 14%
- Population Normal (%) [1, 6]: 91%
- Population Pyknosed Nuclei (%) [1, 6]: 29%
- Population Tubulin-Different-Phenotype (%) [1, 6]: 97%
- Total Cell Count [1, 6]: 90
- Population Apoptotic (%) [1, 7]: 56%
- Population Fragmented Nuclei (%) [1, 7]: 10%
- Population Healthy Nuclei (%) [1, 7]: 69%
- Population Hoechst High Intensity Objects (%) [1, 7]: 4%
- Population Membrane Permeable-Phenotype (%) [1, 7]: 5%
- Population Mitochondria Different-Phenotype (%) [1, 7]: 62%
- Population Mitotic Cells (%) [1, 7]: 43%
- Population Normal (%) [1, 7]: 95%
- Population Pyknosed Nuclei (%) [1, 7]: 20%
- Population Tubulin-Different-Phenotype (%) [1, 7]: 34%
- Total Cell Count [1, 7]: 176
- Population Apoptotic (%) [1, 8]: 28%
- Population Fragmented Nuclei (%) [1, 8]: 13%
- Population Healthy Nuclei (%) [1, 8]: 64%
- Population Hoechst High Intensity Objects (%) [1, 8]: 6%
- Population Membrane Permeable-Phenotype (%) [1, 8]: 4%
- Population Mitochondria Different-Phenotype (%) [1, 8]: 68%
- Population Mitotic Cells (%) [1, 8]: 71%
- Population Normal (%) [1, 8]: 93%
- Population Pyknosed Nuclei (%) [1, 8]: 21%
- Population Tubulin-Different-Phenotype (%) [1, 8]: 39%
- Total Cell Count [1, 8]: 50
- Population Apoptotic (%) [1, 9]: 90%
- Population Fragmented Nuclei (%) [1, 9]: 25%
- Population Healthy Nuclei (%) [1, 9]: 30%
- Population Membrane Permeable-Phenotype (%) [1, 9]: 92%
- Population Mitochondria Different-Phenotype (%) [1, 9]: 100%
- Population Mitotic Cells (%) [1, 9]: 9%
- Population Pyknosed Nuclei (%) [1, 9]: 43%
- Population Tubulin-Different-Phenotype (%) [1, 9]: 100%
- Total Cell Count [1, 9]: 157
- Population Apoptotic (%) [1, 10]: 92%
- Population Fragmented Nuclei (%) [1, 10]: 21%
- Population Healthy Nuclei (%) [1, 10]: 35%
- Population Hoechst High Intensity Objects (%) [1, 10]: 9%
- Population Membrane Permeable-Phenotype (%) [1, 10]: 93%
- Population Mitochondria Different-Phenotype (%) [1, 10]: 96%
- Population Mitotic Cells (%) [1, 10]: 7%
- Population Normal (%) [1, 10]: 90%
- Population Pyknosed Nuclei (%) [1, 10]: 42%
- Population Tubulin-Different-Phenotype (%) [1, 10]: 96%
- Total Cell Count [1, 10]: 104
- Population Apoptotic (%) [1, 11]: 65%
- Population Fragmented Nuclei (%) [1, 11]: 10%
- Population Healthy Nuclei (%) [1, 11]: 73%
- Population Hoechst High Intensity Objects (%) [1, 11]: 2%
- Population Membrane Permeable-Phenotype (%) [1, 11]: 4%
- Population Mitochondria Different-Phenotype (%) [1, 11]: 34%
- Population Mitotic Cells (%) [1, 11]: 34%
- Population Normal (%) [1, 11]: 97%
- Population Pyknosed Nuclei (%) [1, 11]: 16%
- Population Tubulin-Different-Phenotype (%) [1, 11]: 23%
- Total Cell Count [1, 11]: 182
- Population Apoptotic (%) [1, 12]: 47%
- Population Fragmented Nuclei (%) [1, 12]: 8%
- Population Healthy Nuclei (%) [1, 12]: 76%
- Population Hoechst High Intensity Objects (%) [1, 12]: 3%
- Population Membrane Permeable-Phenotype (%) [1, 12]: 12%
- Population Mitochondria Different-Phenotype (%) [1, 12]: 44%
- Population Mitotic Cells (%) [1, 12]: 52%
- Population Normal (%) [1, 12]: 96%
- Population Pyknosed Nuclei (%) [1, 12]: 15%
- Population Tubulin-Different-Phenotype (%) [1, 12]: 26%
- Total Cell Count [1, 12]: 55
- Population Apoptotic (%) [1, 13]: 100%
- Population Fragmented Nuclei (%) [1, 13]: 30%
- Population Healthy Nuclei (%) [1, 13]: 7%
- Population Hoechst High Intensity Objects (%) [1, 13]: 12%
- Population Membrane Permeable-Phenotype (%) [1, 13]: 100%
- Population Mitochondria Different-Phenotype (%) [1, 13]: 100%
- Population Mitotic Cells (%) [1, 13]: 0%
- Population Normal (%) [1, 13]: 87%
- Population Pyknosed Nuclei (%) [1, 13]: 61%
- Population Tubulin-Different-Phenotype (%) [1, 13]: 100%
- Total Cell Count [1, 13]: 203
- Population Apoptotic (%) [1, 14]: 96%
- Population Fragmented Nuclei (%) [1, 14]: 21%
- Population Healthy Nuclei (%) [1, 14]: 38%
- Population Hoechst High Intensity Objects (%) [1, 14]: 23%
- Population Membrane Permeable-Phenotype (%) [1, 14]: 96%
- Population Mitotic Cells (%) [1, 14]: 3%
- Population Normal (%) [1, 14]: 76%
- Population Pyknosed Nuclei (%) [1, 14]: 40%
- Total Cell Count [1, 14]: 130
- Growth Rate ([2]; 0 h, replicate number 1, timepoint 0 hours): 0
- Growth Rate ([2]; 6 h, replicate number 1, timepoint 6 hours): 0
- Growth Rate ([2]; 12 h, replicate number 1, timepoint 12 hours): 0
- Growth Rate ([2]; 12 h, replicate number 2, timepoint 12 hours): 1
- Growth Rate ([2]; 18 h, replicate number 1, timepoint 18 hours): 0
- Growth Rate ([2]; 18 h, replicate number 2, timepoint 18 hours): 1
- Growth Rate ([2]; 24 h, replicate number 1, timepoint 24 hours): 0
